Fewer inactive variants are shown than the library holds.
B1: tRNA (parent)
chain: GUUCCGUUGGCGUAAUGGUAACGCGUCUCCCUCCUAAGGAGAAGACUGCGGGUUCGAGUCCCGUACGGAACG

Variants of: B1
Test: yeast fitness relative to wild type (ratio to wild type); higher = fitter; tRNA-Arg(CCU), competitive growth, 37 C, YPD
How it was run: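 For this measurement, the tRNA-Arg(CCU) gene was varied by chemical synthesis at a 3% per-site mutation rate across 69 sites, and each variant was placed at the native genomic locus in Saccharomyces cerevisiae. The pooled strains went through a 24-hour competition in YPD at 37°C in six parallel replicates, with amplicons from start and end populations read by 100-nucleotide paired-end sequencing. Darwinian fitness relative to wild type followed from the change in each genotype's frequency. Genotypes needed ≥ 100 starting reads, and estimates < 0.5 were set to 0.5.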

Compared with G41A C46G G48A U54C C55U A70C, G10C C31A A37U G63A A65G is lower in yeast fitness: 0.542 for the first, at most 0.5 for the second.

Compared with A42C C55U, A45U U59G is lower in yeast fitness: 0.744 for the first, 0.66 for the second.

C4U U8C A37U A45U C49U A65G and C29A C46A C55A A57G cannot be ordered by yeast fitness: at most 0.5 for the first, at most 0.5 for the second.

U47C C60U C62A and U7G U32A C46U C60A cannot be ordered by yeast fitness: at most 0.5 for the first, at most 0.5 for the second.

Compared with U32A A45U, U8C G25A A37C G68U is lower in yeast fitness: 0.789 for the first, at most 0.5 for the second.

Compared with C49U C61U, G10C G18A G25C A45G is lower in yeast fitness: 0.814 for the first, at most 0.5 for the second.

Going from G12C C33U U47C G48A G58A to G6C U16G C46A, the yeast fitness rises from at most 0.5 to 0.599.

Compared with A36U A37U C55U, A20C C29G G52A is lower in yeast fitness: 0.634 for the first, at most 0.5 for the second.

First: A15G A21U A36U C49U G52C C62A G67A
Second: C24G G25C A45G C60A
The yeast fitness of the first is lower: at most 0.5 for the first, 0.617 for the second.

U8G U35A G41A U54A C55U and U19G C60U C61G G67A cannot be ordered by yeast fitness: at most 0.5 for the first, at most 0.5 for the second.

Compared with G12U C33U C34G, C4G A14C G25C A45U A57U is higher in yeast fitness: at most 0.5 for the first, 0.55 for the second.

Going from C22A A45U G63A to U8A C24G G41C A65G, the yeast fitness falls from 0.558 to at most 0.5.

Going from C29G C31A U35C G67A to C30G C33U G58C U64A, the yeast fitness rises from at most 0.5 to 0.56.

First: A14C C24G A42G
Second: C27A G44C G50C
The yeast fitness of the first is lower: at most 0.5 for the first, 0.639 for the second.

G6A G17A C27U C31G C66G and A15C U16A A45U G48C C61U cannot be ordered by yeast fitness: at most 0.5 for the first, at most 0.5 for the second.

U7A G50C A57C C61U and A15C A20G A65U A69G cannot be ordered by yeast fitness: at most 0.5 for the first, at most 0.5 for the second.

First: U8C C30G
Second: C5U U19C C29U A42C A57G
The yeast fitness of the first is higher: 0.674 for the first, at most 0.5 for the second.

Going from U19C G23C U53C to G23A C29G G52C, the yeast fitness falls from 0.562 to at most 0.5.

First: U19C G68C
Second: U2A A21G C46G U54C
The yeast fitness of the first is higher: 0.83 for the first, at most 0.5 for the second.

First: U32C A37U
Second: C24G C31A U64A
The yeast fitness of the first is higher: 0.729 for the first, at most 0.5 for the second.

G9C C24U C30G G52A C61U and C29G A43G U64C cannot be ordered by yeast fitness: at most 0.5 for the first, at most 0.5 for the second.

Compared with U8C C29U, C4G G38A C55U C60G is lower in yeast fitness: 0.937 for the first, at most 0.5 for the second.

C4G U7C A20G C27A U59G and U7A C24G C31U C55A cannot be ordered by yeast fitness: at most 0.5 for the first, at most 0.5 for the second.

Going from C5G U28G C31U G51A U54A U59A to U26A U64A, the yeast fitness rises from 0.522 to 0.788.

Going from C34A G52A C61G G63A to G58A C62G, the yeast fitness rises from at most 0.5 to 1.14.

Going from G23A C30U A37U G41C to U28G A70G, the yeast fitness rises from 0.634 to 0.826.

Compared with U47A C61U A70C, G25A A45U is higher in yeast fitness: 0.558 for the first, 0.803 for the second.

First: G18A G67A
Second: G10C U26C A45G U53C A65C
The yeast fitness of the first is higher: 0.675 for the first, at most 0.5 for the second.

Going from U3G C34G C62U to U16A A40G, the yeast fitness rises from at most 0.5 to 0.913.

U28G U32A A43C and G12C G38A A40G A42C cannot be ordered by yeast fitness: at most 0.5 for the first, at most 0.5 for the second.

Going from C11G A21G G51C to U2G G9C A20G A42C C46G C49U G63A A69C, the yeast fitness falls from 0.872 to at most 0.5.

Going from C4U U19C A43U to G9C U13G U28C G41C A43C A45U C49G U53G A69C, the yeast fitness falls from 0.955 to 0.611.

Going from U32C C33A to A42U G58A, the yeast fitness rises from 0.628 to 0.939.

Going from U16C A42G to C11U G12A C27U G52A C62U, the yeast fitness falls from 0.904 to at most 0.5.

A43C C55A A57C and C5U A37C G50C cannot be ordered by yeast fitness: at most 0.5 for the first, at most 0.5 for the second.

G12C U13G A15C A36U C55G and A21C C31G C62U A69G cannot be ordered by yeast fitness: at most 0.5 for the first, at most 0.5 for the second.

Going from U8C C49G A57G to C5U A21U C30G C66A, the yeast fitness rises from 0.531 to 0.552.

Compared with C5G C22G C62A, A15G C29G C33G is lower in yeast fitness: 0.509 for the first, at most 0.5 for the second.

Compared with A15C A40C U54C, C29U C30U A65G is higher in yeast fitness: at most 0.5 for the first, 0.704 for the second.

First: G6A G12A
Second: G17A A40C
The yeast fitness of the first is higher: 0.764 for the first, 0.668 for the second.

First: C30G A40U C46U
Second: G10C C22U U59G C60U
The yeast fitness of the first is higher: 0.558 for the first, at most 0.5 for the second.

In the case of U3C C11A C24U A42G, the yeast fitness is reported as 0.638.
